Reference: ChEMBL document CHEMBL4033652, “Design, synthesis, and pharmacological evaluation of 4-azolyl-benzamide derivatives as novel GPR52 agonists” (Bioorg Med Chem, 2017)
Calls of active or inactive are those of the source. No cut-off for these calls is given here.

How the values were obtained:
[1] = target: T1, G-protein coupled receptor 52 (Homo sapiens, UniProt Q9Y2T5); assay: Agonist activity at human GPR52 expressed in CHO cells assessed as increase in cAMP level after 30 mins by AlphaScreen assay; assay type: functional, cell-based
How it was run: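 CHO cells stably expressing human GPR52 (10,000/well) exposed to compound at various concentrations, 30 min, 37°C, in HBSS with 5 mM HEPES pH 7.6, 0.5% BSA, 100 µM IBMX and 100 µM Ro20-1724. AlphaScreen acceptor/donor beads added overnight at room temperature. Response expressed relative to a reference benzofuran agonist (100%). EC50 from mean curves, n = 2–4, 95% CI.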

[2] = target: T1, G-protein coupled receptor 52; assay: Agonist activity at human GPR52 expressed in CHO cells assessed as increase in cAMP level after 30 mins by AlphaScreen assay relative to (N-(2-hydroxyethyl)-3-(2-(3-(trifluoromethyl)benzyl)-1-benzofuran-4-yl)benzamide); assay type: functional, cell-based
How it was run: (§1)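 CHO cells stably expressing human GPR52, 10,000 cells per well, exposed to compound 30 min at 37°C in HBSS with 5 mM HEPES pH 7.6, 0.5% BSA, 100 µM IBMX and 100 µM Ro20-1724. cAMP measured by AlphaScreen with acceptor and biotinylated donor beads after overnight room-temperature incubation. Emax set relative to the reference benzofuran benzamide (100%). EC50 taken from mean curves, n = 2–4, with 95% CI.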

[3] = target: T1, G-protein coupled receptor 52; assay: Agonist activity at human GPR52 expressed in CHO cells assessed as increase in cAMP level at 1 uM after 30 mins by AlphaScreen assay relative to (N-(2-hydroxyethyl)-3-(2-(3-(trifluoromethyl)benzyl)-1-benzofuran-4-yl)benzamide); assay type: functional, cell-based; how it was run: as §1
[4] = Ratio of AUC (0 to 24 hrs) in ICR mouse brain to plasma at 10 mg/kg, po; assay type: ADME, organism-based; settings: brain and plasma, read-out: Ratio AUC
[5] = Oral bioavailability in Sprague-Dawley rat at 1 mg/kg administered as cassette dose by LC-MS/MS analysis; assay type: ADME, organism-based; settings: in vivo
How it was run: (§2)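 Cassette dosing in non-fasted male SD rats (n = 3): i.v. 0.1 mg/kg or p.o. 1 mg/kg. Plasma prepared from blood, deproteinized, centrifuged, supernatant measured by LC/MS/MS. AUC taken over 0–8 h.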

[6] = AUC (0 to 8 hrs) in Sprague-Dawley rat at 1 mg/kg, po administered as cassette dose by LC-MS/MS analysis; assay type: ADME, organism-based; set-up: time < 8 hr, dose 1 mg/kg, route oral; settings: in vivo; how it was run: as §2
[7] = Total clearance in Sprague-Dawley rat at 0.1 mg/kg, iv or 1 mg/kg, po administered as cassette dose by LC/MS/MS analysis; assay type: ADME, organism-based; settings: in vivo; how it was run: as §2
[8] = Metabolic stability in human liver microsomes at 1 uM after 15 to 30 mins in presence of NADPH by LC/MS/MS analysis; assay type: ADME, microsome; settings: read-out: Stability
How it was run: (§3)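 Human, rat or mouse liver microsomes (0.2 mg/mL protein) incubated with test compound at 1 µmol/L in 50 mmol/L phosphate buffer pH 7.4. Reaction started with an NADPH-generating system, run 15 and 30 min at 37°C, stopped with acetonitrile. Duplicates. Parent compound loss measured by LC/MS/MS.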

[9] = Metabolic stability in rat liver microsomes at 1 uM after 15 to 30 mins in presence of NADPH by LC/MS/MS analysis; assay type: ADME, microsome; settings: read-out: Stability; how it was run: as §3
[10] = Metabolic stability in mouse liver microsomes at 1 uM after 15 to 30 mins in presence of NADPH by LC/MS/MS analysis; assay type: ADME, microsome; settings: read-out: Stability; how it was run: as §3
[11] = Cmax in ICR mouse plasma at 10 mg/kg, po by LC/MS/MS analysis; assay type: ADME, organism-based; set-up: dose 10 mg/kg, route oral
How it was run: (§4)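 Male ICR mice dosed orally at 10 or 30 mg/kg as a suspension in 0.5% methylcellulose. Blood and brain taken at 0.25, 0.5, 1, 2, 4, 8 and 24 h, n = 3 per time point. Plasma separated; brain homogenized in saline. Samples mixed with acetonitrile, centrifuged, supernatant quantified by LC/MS/MS.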

[12] = Cmax in ICR mouse brain at 10 mg/kg, po by LC/MS/MS analysis; assay type: ADME, organism-based; set-up: dose 10 mg/kg, route oral; how it was run: as §4
[13] = Cmax in ICR mouse plasma at 30 mg/kg, po by LC/MS/MS analysis; assay type: ADME, organism-based; set-up: dose 30 mg/kg, route oral; how it was run: as §4
[14] = Cmax in ICR mouse brain at 30 mg/kg, po by LC/MS/MS analysis; assay type: ADME, organism-based; set-up: dose 30 mg/kg, route oral; how it was run: as §4
[15] = Tmax in ICR mouse plasma at 10 mg/kg, po by LC/MS/MS analysis; assay type: ADME, organism-based; how it was run: as §4
[16] = Tmax in ICR mouse brain at 10 mg/kg, po by LC/MS/MS analysis; assay type: ADME, organism-based; how it was run: as §4
[17] = Tmax in ICR mouse plasma at 30 mg/kg, po by LC/MS/MS analysis; assay type: ADME, organism-based; how it was run: as §4
[18] = Tmax in ICR mouse brain at 30 mg/kg, po by LC/MS/MS analysis; assay type: ADME, organism-based; how it was run: as §4
[19] = AUC (0 to 24 hrs) in ICR mouse plasma at 10 mg/kg, po by LC/MS/MS analysis; assay type: ADME, organism-based; set-up: time < 24 hr, dose 10 mg/kg, route oral; how it was run: as §4
[20] = system: Brain; assay: AUC (0 to 24 hrs) in ICR mouse brain at 10 mg/kg, po by LC/MS/MS analysis; assay type: ADME, organism-based; set-up: time < 24 hr, dose 10 mg/kg, route oral; settings: in vivo; how it was run: as §4
[21] = AUC (0 to 24 hrs) in ICR mouse plasma at 30 mg/kg, po by LC/MS/MS analysis; assay type: ADME, organism-based; set-up: time < 24 hr, dose 30 mg/kg, route oral; how it was run: as §4
[22] = system: Brain; assay: AUC (0 to 24 hrs) in ICR mouse brain at 30 mg/kg, po by LC/MS/MS analysis; assay type: ADME, organism-based; set-up: time < 24 hr, dose 30 mg/kg, route oral; settings: in vivo; how it was run: as §4
[23] = Ratio of AUC (0 to 24 hrs) in ICR mouse brain to plasma at 30 mg/kg, po; assay type: ADME, organism-based; settings: brain and plasma, read-out: Ratio AUC
[24] = MRT in ICR mouse plasma at 10 mg/kg, po by LC/MS/MS analysis; assay type: ADME, organism-based; how it was run: as §4
[25] = MRT in ICR mouse brain at 10 mg/kg, po by LC/MS/MS analysis; assay type: ADME, organism-based; how it was run: as §4
[26] = MRT in ICR mouse plasma at 30 mg/kg, po by LC/MS/MS analysis; assay type: ADME, organism-based; how it was run: as §4
[27] = MRT in ICR mouse brain at 30 mg/kg, po by LC/MS/MS analysis; assay type: ADME, organism-based; how it was run: as §4
[28] = Protein binding in ICR mouse plasma at 1 uM after 24 hrs by LC/MS/MS based equilibrium dailysis method; assay type: ADME, cell-free; settings: read-out: PPB (converted)
How it was run: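 Plasma from male ICR mice spiked with compound at a final 1 µmol/L. Equilibrium dialysis (MWCO 6–8 kDa) against PBS for 24 h at room temperature. Both sides quantified by LC-MS/MS; bound fraction calculated from the plasma and PBS concentrations.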

[29] = target: D(1A) dopamine receptor (Homo sapiens) (UniProt P21728); assay: Inhibition of dopamine D1 receptor (unknown origin) at 10 uM
[30] = target: dopamine D2L receptor (Homo sapiens, UniProt P14416); assay: Inhibition of dopamine D2L receptor (unknown origin) at 10 uM
[31] = target: 5-hydroxytryptamine receptor 2A (Homo sapiens) (UniProt P28223); assay: Inhibition of 5-HT2 receptor (unknown origin) at 10 uM
[32] = species on record: Homo sapiens; assay: Inhibition of AMPA receptor (unknown origin) at 10 uM
[33] = target: Glutamate [NMDA] receptor (Homo sapiens) (UniProt Q05586+Q12879+Q13224+O15399+O60391+Q14957+Q8TCU5); assay: Inhibition of NMDA receptor (unknown origin) at 10 uM
[34] = system: Mus musculus; assay: Anti-psychotic activity in ICR mouse assessed as inhibition of methamphetamine-induced hyperlocomotion at 10 mg/kg, po pretreated for 60 mins followed by methamphetamine administration measured after 150 mins; assay type: functional, organism-based
How it was run: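 Male ICR mice aged 7–8 weeks, housed singly in activity-monitor cages and habituated 60 min. Compound given p.o. (1–30 mg/kg range tested). Methamphetamine 2 mg/kg s.c. given 60 min later. Activity counts recorded for 150 min after compound dosing. Mean ± SEM, t-test and Williams test.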

[35] = target: G-protein coupled receptor 52 (Mus musculus, UniProt P0C5J4); assay: Agonist activity at mouse GPR52
[36] = target: G-protein coupled receptor 52 (Mus musculus) (UniProt P0C5J4); assay: Agonist activity at mouse GPR52 relative to (N-(2-hydroxyethyl)-3-(2-(3-(trifluoromethyl)benzyl)-1-benzofuran-4-yl)benzamide)
[37] = system: Mus musculus; assay: Toxicity in ICR mouse model of methamphetamine-induced hyperlocomotion assessed as cataleptogenic effect at 10 mg/kg, po; assay type: organism-based; settings: in vivo

T1 sequence (Q9Y2T5 whole entry): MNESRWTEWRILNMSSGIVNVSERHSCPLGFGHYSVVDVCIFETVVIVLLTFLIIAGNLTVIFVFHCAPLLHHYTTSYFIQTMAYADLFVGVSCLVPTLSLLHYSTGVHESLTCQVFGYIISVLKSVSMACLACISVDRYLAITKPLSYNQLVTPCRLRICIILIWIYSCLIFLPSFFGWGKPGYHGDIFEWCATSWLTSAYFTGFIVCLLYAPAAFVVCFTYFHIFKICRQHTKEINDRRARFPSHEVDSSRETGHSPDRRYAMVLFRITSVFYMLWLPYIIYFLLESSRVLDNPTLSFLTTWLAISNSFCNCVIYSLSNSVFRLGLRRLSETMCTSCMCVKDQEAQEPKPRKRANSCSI
Chain of D(1A) dopamine receptor (Homo sapiens) (P21728 whole entry): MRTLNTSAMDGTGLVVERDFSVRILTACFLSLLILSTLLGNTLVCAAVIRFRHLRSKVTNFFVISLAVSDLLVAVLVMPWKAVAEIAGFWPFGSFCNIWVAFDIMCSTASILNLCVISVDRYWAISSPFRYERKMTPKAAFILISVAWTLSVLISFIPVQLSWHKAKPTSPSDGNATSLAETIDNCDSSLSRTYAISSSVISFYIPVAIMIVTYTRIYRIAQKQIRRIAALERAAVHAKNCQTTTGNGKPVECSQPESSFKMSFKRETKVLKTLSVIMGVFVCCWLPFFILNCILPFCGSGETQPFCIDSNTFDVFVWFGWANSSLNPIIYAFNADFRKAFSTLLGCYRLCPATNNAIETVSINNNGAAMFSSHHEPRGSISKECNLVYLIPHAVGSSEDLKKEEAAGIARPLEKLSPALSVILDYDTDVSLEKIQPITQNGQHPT
Chain of 5-hydroxytryptamine receptor 2A (Homo sapiens) (P28223 whole entry): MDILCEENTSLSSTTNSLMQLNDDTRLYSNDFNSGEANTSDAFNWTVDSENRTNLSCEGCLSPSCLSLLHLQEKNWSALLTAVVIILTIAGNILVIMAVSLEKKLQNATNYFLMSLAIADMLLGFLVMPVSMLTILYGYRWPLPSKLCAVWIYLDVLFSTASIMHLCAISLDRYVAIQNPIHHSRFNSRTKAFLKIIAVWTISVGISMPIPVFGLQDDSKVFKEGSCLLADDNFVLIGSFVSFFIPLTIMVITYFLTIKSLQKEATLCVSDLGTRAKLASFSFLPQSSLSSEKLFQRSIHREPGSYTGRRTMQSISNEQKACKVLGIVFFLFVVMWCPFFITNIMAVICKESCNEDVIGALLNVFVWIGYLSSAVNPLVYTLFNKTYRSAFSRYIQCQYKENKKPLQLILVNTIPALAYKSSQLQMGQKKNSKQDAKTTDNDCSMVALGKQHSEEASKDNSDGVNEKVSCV
Chain of G-protein coupled receptor 52 (Mus musculus, UniProt P0C5J4) (P0C5J4 whole entry): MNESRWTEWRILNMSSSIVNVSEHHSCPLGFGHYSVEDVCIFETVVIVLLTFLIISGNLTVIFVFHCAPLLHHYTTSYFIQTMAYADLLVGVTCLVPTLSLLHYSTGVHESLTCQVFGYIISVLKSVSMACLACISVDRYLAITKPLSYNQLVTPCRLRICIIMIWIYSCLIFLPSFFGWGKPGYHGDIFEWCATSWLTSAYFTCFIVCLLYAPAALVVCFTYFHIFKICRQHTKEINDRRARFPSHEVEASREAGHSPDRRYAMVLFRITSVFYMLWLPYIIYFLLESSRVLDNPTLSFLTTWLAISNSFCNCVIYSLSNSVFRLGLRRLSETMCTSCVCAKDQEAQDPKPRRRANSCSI
Chain of G-protein coupled receptor 52 (Mus musculus) (P0C5J4 whole entry): as above
Chain of dopamine D2L receptor (P14416 whole entry): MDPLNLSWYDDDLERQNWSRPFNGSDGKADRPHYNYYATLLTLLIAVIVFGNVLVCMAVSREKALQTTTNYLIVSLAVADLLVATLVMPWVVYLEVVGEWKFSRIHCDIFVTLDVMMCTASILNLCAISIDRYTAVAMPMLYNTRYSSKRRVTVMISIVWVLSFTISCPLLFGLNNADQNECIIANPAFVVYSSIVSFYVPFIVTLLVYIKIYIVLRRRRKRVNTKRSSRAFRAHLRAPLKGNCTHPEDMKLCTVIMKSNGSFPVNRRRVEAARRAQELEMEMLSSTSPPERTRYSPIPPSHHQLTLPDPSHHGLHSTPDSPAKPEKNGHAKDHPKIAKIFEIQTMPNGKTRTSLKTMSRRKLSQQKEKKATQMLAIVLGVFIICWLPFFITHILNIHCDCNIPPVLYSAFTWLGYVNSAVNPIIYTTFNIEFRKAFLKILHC

## Cc1nc(Cc2cccc(C(F)(F)F)c2)sc1-c1ccc(C(N)=O)c(F)c1
[1]
  EC50: 380 nM
[2]
  Emax: 84%

## Cc1nc(Cc2cccc(C(F)(F)F)c2)sc1-c1ccc(C(N)=O)nc1 [TP-024n]
[1]
  EC50: > 1000 nM
[3]
  Emax: 11%

## Cc1cc(-c2sc(Cc3cccc(N(C)C)c3)nc2C)ccc1C(N)=O
[1]
  EC50: 690 nM
[2]
  Emax: 101%

## Cc1cc(C(N)=O)ccc1-c1sc(Cc2cccc(C(F)(F)F)c2)nc1C
[1]
  EC50: 1400 nM
[2]
  Emax: 87%

## CCc1cc(-c2sc(Cc3cccc(C(F)(F)F)c3)nc2C)ccc1C(N)=O
[1]
  EC50: 83 nM
[2]
  Emax: 84%

## Cc1cc(-n2nc(Cc3cc(F)cc(C(F)(F)F)c3)nc2C)ccc1C(N)=O [TP-024]
[4]
  Kp: 1.53
[1]
  EC50: 75 nM
[2]
  Emax: 122%
[5]
  bioavailability: 53.8%
[6]
  AUC(0-t) at 8 h: 384 ng·h/mL
[7]
  clearance: 23.5 mL/min/kg
[8]
  microsomal CLint at 1 µM: 17 µL/min/mg
[9]
  microsomal CLint at 1 µM: 9 µL/min/mg
[10]
  microsomal CLint at 1 µM: 24 µL/min/mg
[11]
  Cmax: 688 ng/mL
[12]
  Cmax: 1020 ng/g
[13]
  Cmax: 1210 ng/mL
[14]
  Cmax: 2330 ng/g
[15]
  Tmax: 0.5 h
[16]
  Tmax: 0.5 h
[17]
  Tmax: 1 h
[18]
  Tmax: 1 h
[19]
  AUC(0-t) at 24 h: 2430 ng·h/mL
[20]
  AUC: 3.731 µg·h/g
[21]
  AUC(0-t) at 24 h: 6200 ng·h/mL
[22]
  AUC: 10.414 µg·h/g
[23]
  Kp: 1.68
[24]
  MRT: 2.29 h
[25]
  MRT: 2.06 h
[26]
  MRT: 3.54 h
[27]
  MRT: 3.25 h
[28]
  fraction unbound at 24 h, 1 µM: 0.199
[29]
  inhibition: < 50%
[30]
  inhibition at 10 µM: < 50%
[31]
  inhibition: < 50%
[32]
  inhibition: < 50%
[33]
  inhibition: < 50%
[34]
  inhibition: Active
[35]
  EC50: 71 nM
[36]
  Emax: 114%
[37]
  Activity: Non-Toxic

## Cc1nc(Cc2cccc(C(F)(F)F)c2)sc1-c1ccc(C(N)=O)cn1
[1]
  EC50: 400 nM
[2]
  Emax: 70%

## COc1cc(-c2sc(Cc3cccc(C(F)(F)F)c3)nc2C)ccc1C(N)=O
[1]
  EC50: 170 nM
[2]
  Emax: 88%

## Cc1cc(-c2sc(Cc3cccc(C(F)(F)F)c3)nc2C)ccc1C(N)=O
[1]
  EC50: 73 nM
[2]
  Emax: 86%

## Cc1cc(-c2sc(Cc3cccc(Cl)c3)nc2C)ccc1C(N)=O
[1]
  EC50: 130 nM
[2]
  Emax: 75%

## Cc1cc(-c2sc(Cc3cc(F)cc(Cl)c3)nc2C)ccc1C(N)=O
[1]
  EC50: 25 nM
[2]
  Emax: 88%
